In ChEMBL document CHEMBL5653631, “A Potent and Selective ULK1 Inhibitor Suppresses Autophagy and Sensitizes Cancer Cells to Nutrient Stress” (iScience, 2018):

Columns and labels:
[1] = biological target: Protein kinase C alpha type (Homo sapiens) (UniProt P17252); experiment: Inhibition of human recombinant PKCa at 40 nM related to control ULK1
[2] = biological target: Death-associated protein kinase 1 (Homo sapiens) (UniProt P53355); experiment: Inhibition of human recombinant DAPK1 at 40 nM in presence of ATP by radiometric assay relative to control
[3] = biological target: Fibroblast growth factor receptor 1 (Homo sapiens) (UniProt P11362); experiment: Inhibition of human recombinant FGFR1 at 40 nM related to control ULK1
Chain of Fibroblast growth factor receptor 1 (Homo sapiens) (P11362 22-822 limits assumed): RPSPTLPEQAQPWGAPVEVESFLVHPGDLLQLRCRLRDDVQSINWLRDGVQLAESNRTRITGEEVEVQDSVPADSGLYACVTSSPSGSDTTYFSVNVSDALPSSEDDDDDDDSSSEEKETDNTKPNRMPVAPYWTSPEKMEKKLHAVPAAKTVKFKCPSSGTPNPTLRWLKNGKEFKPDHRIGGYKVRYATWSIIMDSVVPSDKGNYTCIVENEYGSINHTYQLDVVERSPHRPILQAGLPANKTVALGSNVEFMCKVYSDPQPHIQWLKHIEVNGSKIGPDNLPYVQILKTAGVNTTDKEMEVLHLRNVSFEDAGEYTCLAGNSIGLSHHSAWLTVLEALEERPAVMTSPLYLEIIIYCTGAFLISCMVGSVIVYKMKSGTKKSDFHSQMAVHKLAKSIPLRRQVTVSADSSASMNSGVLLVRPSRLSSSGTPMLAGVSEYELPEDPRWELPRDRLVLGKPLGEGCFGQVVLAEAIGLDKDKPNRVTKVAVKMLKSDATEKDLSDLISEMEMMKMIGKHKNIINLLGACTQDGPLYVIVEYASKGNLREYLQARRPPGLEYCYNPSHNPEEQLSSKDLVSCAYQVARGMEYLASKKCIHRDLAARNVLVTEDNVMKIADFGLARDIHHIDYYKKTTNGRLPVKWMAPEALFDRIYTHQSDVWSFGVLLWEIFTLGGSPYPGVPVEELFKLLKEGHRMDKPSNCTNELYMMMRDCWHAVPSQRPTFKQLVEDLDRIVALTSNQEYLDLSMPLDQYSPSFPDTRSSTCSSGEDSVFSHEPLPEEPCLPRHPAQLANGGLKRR

[4] = biological target: Wee1-like protein kinase (Homo sapiens) (UniProt P30291); experiment: Inhibition of human recombinant Wee1 at 500 nM related to control ULK1
Chain of Wee1-like protein kinase (Homo sapiens) (P30291 whole entry, looked up): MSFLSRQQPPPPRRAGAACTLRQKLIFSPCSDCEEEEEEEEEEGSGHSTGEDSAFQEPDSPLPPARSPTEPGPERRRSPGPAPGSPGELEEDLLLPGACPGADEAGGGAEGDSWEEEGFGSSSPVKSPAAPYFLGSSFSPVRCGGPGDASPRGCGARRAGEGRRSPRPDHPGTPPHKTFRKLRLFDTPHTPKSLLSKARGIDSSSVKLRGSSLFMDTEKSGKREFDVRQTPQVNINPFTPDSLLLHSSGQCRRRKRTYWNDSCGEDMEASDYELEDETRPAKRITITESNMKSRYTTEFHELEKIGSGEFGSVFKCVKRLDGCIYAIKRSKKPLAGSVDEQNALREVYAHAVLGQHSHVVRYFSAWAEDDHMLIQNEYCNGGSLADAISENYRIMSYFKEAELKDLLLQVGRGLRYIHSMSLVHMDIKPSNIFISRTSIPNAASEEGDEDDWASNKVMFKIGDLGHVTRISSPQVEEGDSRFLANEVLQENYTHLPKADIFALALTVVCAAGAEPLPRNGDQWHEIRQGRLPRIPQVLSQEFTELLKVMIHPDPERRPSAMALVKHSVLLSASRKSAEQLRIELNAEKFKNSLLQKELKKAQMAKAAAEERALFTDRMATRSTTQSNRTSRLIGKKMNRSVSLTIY

[5] = biological target: Serine-protein kinase ATM (Homo sapiens) (UniProt Q13315); experiment: Inhibition of human recombinant ATM at 500 nM related to control ULK1
Procedure, shortened: (§1)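 Panel of 327 recombinant human kinases, each assayed in vitro by radiometric activity assay in duplicate at a single inhibitor concentration per compound, chosen with reference to its ULK1 inhibition. Activity remaining was expressed as percent of vehicle control, and percent inhibition was calculated as 100 minus percent activity remaining.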

[6] = biological target: Tyrosine-protein kinase BTK (Homo sapiens) (UniProt Q06187); experiment: Inhibition of human recombinant BTK at 500 nM in presence of ATP by radiometric assay relative to control
Chain of Tyrosine-protein kinase BTK (Homo sapiens) (Q06187 whole entry): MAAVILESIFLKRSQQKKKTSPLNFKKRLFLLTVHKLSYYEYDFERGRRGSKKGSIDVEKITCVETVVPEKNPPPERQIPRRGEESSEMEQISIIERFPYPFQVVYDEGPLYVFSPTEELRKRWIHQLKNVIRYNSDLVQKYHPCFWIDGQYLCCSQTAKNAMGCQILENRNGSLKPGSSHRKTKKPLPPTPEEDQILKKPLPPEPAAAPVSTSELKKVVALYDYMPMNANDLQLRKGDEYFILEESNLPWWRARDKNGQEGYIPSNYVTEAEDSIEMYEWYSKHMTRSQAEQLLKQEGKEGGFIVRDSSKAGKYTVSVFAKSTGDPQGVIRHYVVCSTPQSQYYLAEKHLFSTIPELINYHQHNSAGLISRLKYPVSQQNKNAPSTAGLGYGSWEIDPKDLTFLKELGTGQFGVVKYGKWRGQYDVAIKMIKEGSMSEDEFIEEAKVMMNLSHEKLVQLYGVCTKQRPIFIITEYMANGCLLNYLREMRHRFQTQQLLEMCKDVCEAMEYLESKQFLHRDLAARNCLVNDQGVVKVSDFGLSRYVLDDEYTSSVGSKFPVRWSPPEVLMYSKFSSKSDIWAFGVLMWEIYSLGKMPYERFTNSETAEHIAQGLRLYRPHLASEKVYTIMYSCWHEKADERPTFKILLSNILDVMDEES

[7] = biological target: T1, Activin receptor type-1B (Homo sapiens) (UniProt P36896); experiment: Inhibition of human recombinant ALK4 at 500 nM in presence of ATP by radiometric assay relative to control; procedure, shortened: as §1
T1 sequence (whole entry): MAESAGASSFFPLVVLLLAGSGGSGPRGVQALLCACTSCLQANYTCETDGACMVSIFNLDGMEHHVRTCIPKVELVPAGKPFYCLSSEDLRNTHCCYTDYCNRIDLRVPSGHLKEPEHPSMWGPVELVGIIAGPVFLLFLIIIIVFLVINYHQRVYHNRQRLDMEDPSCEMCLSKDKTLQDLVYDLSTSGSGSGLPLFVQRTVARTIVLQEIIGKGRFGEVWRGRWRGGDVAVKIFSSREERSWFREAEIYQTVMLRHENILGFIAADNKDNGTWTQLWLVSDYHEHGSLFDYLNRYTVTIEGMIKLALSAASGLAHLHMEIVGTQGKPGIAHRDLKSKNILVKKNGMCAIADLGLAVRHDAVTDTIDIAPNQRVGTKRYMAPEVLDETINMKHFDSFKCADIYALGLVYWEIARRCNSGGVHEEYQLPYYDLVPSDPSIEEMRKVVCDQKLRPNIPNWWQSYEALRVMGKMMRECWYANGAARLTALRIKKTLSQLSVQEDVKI

[8] = biological target: T2, Serine/threonine-protein kinase Nek1 (Homo sapiens) (UniProt Q96PY6); experiment: Inhibition of human recombinant NEK1 at 15 nM related to control ULK1
T2 sequence (whole entry): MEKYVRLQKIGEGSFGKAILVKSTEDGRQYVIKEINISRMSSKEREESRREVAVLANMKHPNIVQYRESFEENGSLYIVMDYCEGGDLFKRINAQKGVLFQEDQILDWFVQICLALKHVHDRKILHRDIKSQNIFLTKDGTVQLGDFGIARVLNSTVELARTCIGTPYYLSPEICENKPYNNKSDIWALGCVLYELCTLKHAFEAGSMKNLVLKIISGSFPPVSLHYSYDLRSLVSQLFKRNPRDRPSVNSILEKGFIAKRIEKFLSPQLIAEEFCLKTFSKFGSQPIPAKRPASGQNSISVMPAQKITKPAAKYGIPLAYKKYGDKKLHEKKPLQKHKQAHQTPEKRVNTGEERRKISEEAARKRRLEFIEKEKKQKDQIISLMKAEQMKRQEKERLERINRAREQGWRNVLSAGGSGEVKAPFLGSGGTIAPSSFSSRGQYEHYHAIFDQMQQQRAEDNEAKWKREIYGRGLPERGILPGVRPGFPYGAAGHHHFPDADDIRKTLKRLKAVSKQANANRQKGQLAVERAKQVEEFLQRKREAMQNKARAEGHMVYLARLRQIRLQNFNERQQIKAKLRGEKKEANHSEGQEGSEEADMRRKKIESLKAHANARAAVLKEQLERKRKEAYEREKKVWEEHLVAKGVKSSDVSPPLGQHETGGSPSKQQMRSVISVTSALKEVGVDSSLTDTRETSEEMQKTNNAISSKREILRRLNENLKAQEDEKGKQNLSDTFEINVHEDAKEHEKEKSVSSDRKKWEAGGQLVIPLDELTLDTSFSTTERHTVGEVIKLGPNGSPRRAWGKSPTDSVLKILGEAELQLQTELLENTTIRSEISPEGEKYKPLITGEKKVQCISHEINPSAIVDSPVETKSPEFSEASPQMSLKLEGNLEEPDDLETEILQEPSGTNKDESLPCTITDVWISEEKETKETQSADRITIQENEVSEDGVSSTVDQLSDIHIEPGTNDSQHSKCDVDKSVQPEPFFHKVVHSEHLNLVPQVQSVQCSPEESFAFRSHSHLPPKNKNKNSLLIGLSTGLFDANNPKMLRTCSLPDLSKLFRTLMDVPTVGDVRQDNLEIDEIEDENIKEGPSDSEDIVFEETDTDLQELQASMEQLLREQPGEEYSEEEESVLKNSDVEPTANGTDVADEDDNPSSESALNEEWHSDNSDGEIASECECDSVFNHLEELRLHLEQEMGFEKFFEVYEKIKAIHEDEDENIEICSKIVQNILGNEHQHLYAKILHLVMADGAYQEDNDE

[9] = biological target: Serine/threonine-protein kinase 32B (Homo sapiens) (UniProt Q9NY57); experiment: Inhibition of human recombinant YANK2 at 15 nM related to control ULK1
Chain of Serine/threonine-protein kinase 32B (Homo sapiens) (Q9NY57 whole entry): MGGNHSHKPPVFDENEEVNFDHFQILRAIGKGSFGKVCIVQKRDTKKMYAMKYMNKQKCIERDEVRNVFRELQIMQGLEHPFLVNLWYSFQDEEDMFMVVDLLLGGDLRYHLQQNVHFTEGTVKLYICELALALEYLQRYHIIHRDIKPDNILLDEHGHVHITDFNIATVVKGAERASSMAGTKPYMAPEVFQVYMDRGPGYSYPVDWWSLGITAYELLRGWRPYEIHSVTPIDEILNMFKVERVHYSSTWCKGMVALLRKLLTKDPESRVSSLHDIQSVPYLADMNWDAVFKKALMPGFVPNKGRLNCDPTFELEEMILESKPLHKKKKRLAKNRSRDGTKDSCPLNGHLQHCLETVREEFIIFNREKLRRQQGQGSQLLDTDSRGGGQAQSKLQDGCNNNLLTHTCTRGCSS

[10] = biological target: Serine/threonine-protein kinase MARK2 (Homo sapiens) (UniProt Q7KZI7); experiment: Inhibition of human recombinant MARK2 at 15 nM related to control ULK1
Chain of Serine/threonine-protein kinase MARK2 (Homo sapiens) (Q7KZI7 whole entry): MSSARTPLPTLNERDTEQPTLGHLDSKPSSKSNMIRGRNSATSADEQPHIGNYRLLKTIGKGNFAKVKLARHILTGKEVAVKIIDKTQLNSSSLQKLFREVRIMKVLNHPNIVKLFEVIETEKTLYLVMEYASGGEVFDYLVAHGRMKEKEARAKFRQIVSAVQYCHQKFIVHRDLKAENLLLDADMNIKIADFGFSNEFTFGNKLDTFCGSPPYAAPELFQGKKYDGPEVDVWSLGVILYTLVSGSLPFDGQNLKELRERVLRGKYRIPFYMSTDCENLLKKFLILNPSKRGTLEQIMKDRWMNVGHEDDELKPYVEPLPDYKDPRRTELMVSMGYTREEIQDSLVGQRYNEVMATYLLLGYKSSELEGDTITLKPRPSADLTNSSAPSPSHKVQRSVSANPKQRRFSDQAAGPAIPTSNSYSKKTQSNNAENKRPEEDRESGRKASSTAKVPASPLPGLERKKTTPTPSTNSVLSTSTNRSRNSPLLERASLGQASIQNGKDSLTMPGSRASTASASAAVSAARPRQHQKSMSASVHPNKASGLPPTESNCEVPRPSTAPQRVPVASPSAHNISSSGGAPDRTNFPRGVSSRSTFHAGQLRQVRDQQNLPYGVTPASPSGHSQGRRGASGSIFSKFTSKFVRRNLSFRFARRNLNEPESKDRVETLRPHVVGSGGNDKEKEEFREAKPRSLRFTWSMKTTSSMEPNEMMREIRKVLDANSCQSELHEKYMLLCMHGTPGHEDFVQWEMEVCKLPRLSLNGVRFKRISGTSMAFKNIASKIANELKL

[11] = biological target: Ephrin type-A receptor 2 (Homo sapiens) (UniProt P29317); experiment: Inhibition of human recombinant EphA2 at 15 nM in presence of ATP by radiometric assay relative to control
Chain of Ephrin type-A receptor 2 (Homo sapiens) (P29317 whole entry): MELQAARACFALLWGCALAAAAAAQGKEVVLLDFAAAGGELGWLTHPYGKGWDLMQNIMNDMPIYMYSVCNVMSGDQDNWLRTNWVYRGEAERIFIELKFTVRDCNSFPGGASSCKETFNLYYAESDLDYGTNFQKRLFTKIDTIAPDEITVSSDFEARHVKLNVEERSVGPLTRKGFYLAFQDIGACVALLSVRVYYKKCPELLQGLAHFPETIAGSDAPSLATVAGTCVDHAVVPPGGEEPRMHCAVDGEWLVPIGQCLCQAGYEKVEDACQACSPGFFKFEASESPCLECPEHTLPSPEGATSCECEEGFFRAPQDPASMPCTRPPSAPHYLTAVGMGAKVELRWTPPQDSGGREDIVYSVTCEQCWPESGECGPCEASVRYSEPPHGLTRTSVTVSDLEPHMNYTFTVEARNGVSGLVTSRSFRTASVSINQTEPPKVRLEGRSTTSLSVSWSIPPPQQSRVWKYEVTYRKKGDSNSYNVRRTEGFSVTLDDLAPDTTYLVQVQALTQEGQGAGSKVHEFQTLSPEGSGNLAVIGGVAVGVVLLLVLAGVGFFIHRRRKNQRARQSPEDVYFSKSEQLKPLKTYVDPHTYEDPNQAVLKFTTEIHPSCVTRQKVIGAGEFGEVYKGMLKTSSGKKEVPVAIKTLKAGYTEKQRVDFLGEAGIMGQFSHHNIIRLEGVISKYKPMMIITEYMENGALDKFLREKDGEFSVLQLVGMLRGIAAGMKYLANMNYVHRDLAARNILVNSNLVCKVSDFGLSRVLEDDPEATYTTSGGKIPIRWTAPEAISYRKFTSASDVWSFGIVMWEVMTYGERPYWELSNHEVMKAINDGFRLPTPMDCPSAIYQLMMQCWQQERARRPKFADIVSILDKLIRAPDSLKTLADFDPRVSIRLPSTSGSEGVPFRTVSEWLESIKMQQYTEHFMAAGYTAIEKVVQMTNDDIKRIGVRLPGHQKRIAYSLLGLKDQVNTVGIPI

[12] = biological target: Cyclin-dependent kinase 1 (Homo sapiens) (UniProt P06493); experiment: Inhibition of human recombinant CDC2 at 15 nM in presence of ATP by radiometric assay relative to control
Chain of Cyclin-dependent kinase 1 (Homo sapiens) (P06493 whole entry, looked up): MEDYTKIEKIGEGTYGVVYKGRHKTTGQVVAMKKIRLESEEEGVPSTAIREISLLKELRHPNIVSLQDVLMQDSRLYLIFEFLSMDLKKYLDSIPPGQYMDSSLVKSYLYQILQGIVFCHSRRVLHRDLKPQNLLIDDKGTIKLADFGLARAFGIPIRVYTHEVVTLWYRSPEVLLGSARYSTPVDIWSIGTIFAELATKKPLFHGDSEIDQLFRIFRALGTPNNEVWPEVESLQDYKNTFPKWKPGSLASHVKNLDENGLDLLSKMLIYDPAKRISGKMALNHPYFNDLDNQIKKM

Which results are given for `O=C(N[C@@H](C1CC1)C(F)(F)F)c1cc(-c2cnn3cc(-c4ccc(F)cc4)cnc23)cs1`?
fold change (FC) [1]: 0; inhibition [2]: 0%; fold change (FC) [3]: 0

Which fold change (FC) [4] does the source give for `CNC(=O)c1ccccc1Oc1nc(Nc2cc(OC)c(OC)c(OC)c2)ncc1Br` here?
Its fold change (FC) is 0.22.

And the fold change (FC) [5]?
Its fold change (FC) is 0.03.

What about the inhibition [6] of the same compound?
The inhibition was 0%.

What about the inhibition [7] of the same compound?
The inhibition was 15%.

How did the fold change (FC) [8] turn out when `CC(C)[C@H](NC(=O)c1cc(-c2cnn3cc(-c4ccc(OCCN5CCCCC5)cc4)cnc23)cs1)C(F)(F)F` was run?
Its fold change (FC) is 0.03.

What about the fold change (FC) [9] of the same compound?
Its fold change (FC) is 0.

What about the fold change (FC) [10] of the same compound?
Its fold change (FC) is 0.53.

What about the inhibition [11] of the same compound?
The inhibition was 0%.

What about the inhibition [12] of the same compound?
The inhibition was 24%.
